Source: ChEMBL document CHEMBL1649319, “In vitro antifungal activities of isavuconazole and comparators against rare yeast pathogens” (2010)
Converted amounts (≈) assume the structure as drawn.

Key:
Assay type in all cases: functional
[1] = tested on: Cutaneotrichosporon mucoides; assay: Antifungal activity against Trichosporon mucoides after 48 hrs by Etest
In short: (§1)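 Etest on 2% glucose-RPMI agar. Yeast suspensions were swabbed across the plates and strips applied, then incubated at 35°C for 48 h. MIC was the lowest concentration where the elliptical inhibition zone border met the strip scale. Each reading was raised to the next 2-fold dilution on the CLSI scale and converted to log2. Isolates were revived from −70°C stocks on potato dextrose or Sabouraud agar.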

[2] = tested on: Rhodotorula mucilaginosa; assay: Antifungal activity against Rhodotorula mucilaginosa after 48 hrs by Etest; in short: as §1
[3] = tested on: Magnusiomyces capitatus; assay: Antifungal activity against Dipodascus capitatus after 48 hrs by broth microdilution method
In short: (§2)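 CLSI M27-A3 broth microdilution. Isolates were identified by ITS1-5.8S-ITS2 sequencing, kept at −70°C in sterile water, and revived on potato dextrose or Sabouraud agar. Drug ranges in wells were 0.015–16 or 0.125–128 μg/ml, depending on the agent. Plates were incubated at 35°C and MICs read visually at 48 h. QC strains were C. krusei ATCC 6258 and C. parapsilosis ATCC 22019.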

[4] = Antifungal activity against Trichosporon jirovecii after 48 hrs by broth microdilution method; details: Cutaneotrichosporon jirovecii; in short: as §2
[5] = tested on: Magnusiomyces capitatus; assay: Antifungal activity against Dipodascus capitatus after 3 days by broth microdilution method; details: 72 h
[6] = Antifungal activity against Trichosporon domesticum after 48 hrs by broth microdilution method; details: Apiotrichum domesticum; in short: as §2
[7] = tested on: Saccharomyces cerevisiae; assay: Antifungal activity against Saccharomyces cerevisiae after 48 hrs by Etest; in short: as §1
[8] = tested on: Trichosporon asahii; assay: Antifungal activity against Trichosporon asahii after 48 hrs by Etest; in short: as §1
[9] = Antifungal activity against Trichosporon domesticum after 48 hrs by Etest; details: Apiotrichum domesticum; in short: as §1
[10] = tested on: Magnusiomyces capitatus; assay: Antifungal activity against Dipodascus capitatus after 4 days by Etest; details: 96 h
[11] = tested on: Cutaneotrichosporon mucoides; assay: Antifungal activity against Trichosporon mucoides after 48 hrs by broth microdilution method; in short: as §2
[12] = tested on: Rhodotorula mucilaginosa; assay: Antifungal activity against Rhodotorula mucilaginosa after 7 days by broth microdilution method; details: 168 h
[13] = tested on: Rhodotorula mucilaginosa; assay: Antifungal activity against Rhodotorula mucilaginosa after 48 hrs by broth microdilution method; in short: as §2
[14] = tested on: Trichosporon asahii; assay: Antifungal activity against Trichosporon asahii after 48 hrs by broth microdilution method; in short: as §2
[15] = tested on: Trichosporon inkin; assay: Antifungal activity against Trichosporon inkin after 48 hrs by broth microdilution method; in short: as §2
[16] = tested on: Saccharomyces cerevisiae; assay: Antifungal activity against Saccharomyces cerevisiae after 48 hrs by broth microdilution method; in short: as §2
[17] = tested on: Trichosporon inkin; assay: Antifungal activity against Trichosporon inkin after 48 hrs by Etest; in short: as §1
[18] = tested on: Trichosporon; assay: Antifungal activity against Trichosporon sp. after 3 days by broth microdilution method; details: 72 h
[19] = tested on: Magnusiomyces capitatus; assay: Antifungal activity against Dipodascus capitatus after 48 hrs by Etest; in short: as §1
[20] = tested on: Trichosporon; assay: Antifungal activity against Trichosporon sp. after 4 days by Etest; details: 96 h
[21] = tested on: Cutaneotrichosporon mucoides; assay: Antifungal activity against Trichosporon mucoides assessed as percent susceptible isolates after 48 hrs by broth microdilution method
In short: (§3)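 Broth microdilution MICs (CLSI, 35°C, visual read at 48 h) were sorted into categories using CLSI M27-A3 triazole breakpoints. Susceptible was ≤1 or ≤8 μg/ml, SDD was 2 or 16–32 μg/ml, and resistant was ≥4 or ≥64 μg/ml, depending on the agent. Each category is the percentage of isolates falling in it.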

[22] = Antifungal activity against Trichosporon jirovecii after 48 hrs by Etest; details: Cutaneotrichosporon jirovecii; in short: as §1
[23] = tested on: Saccharomyces cerevisiae; assay: Antifungal activity against Saccharomyces cerevisiae after 5 days by broth microdilution method; details: 120 h
[24] = tested on: Cutaneotrichosporon mucoides; assay: Antifungal activity against Trichosporon mucoides assessed as percent susceptible/dose-dependent isolates after 48 hrs by broth microdilution method; in short: as §3
[25] = tested on: Rhodotorula mucilaginosa; assay: Antifungal activity against Rhodotorula mucilaginosa after 7 days by Etest; details: 168 h

Work on `OC(Cn1cncn1)(Cn1cncn1)c1ccc(F)cc1F` [FLUCONAZOLE] yielded an MIC50 [1] of 1 µg/mL (≈ 3.27 µM), an MIC90 [1] of 4 µg/mL (≈ 13.1 µM) and an MIC [2] of over 128 µg/mL. For the same compound, the MIC50 [2] was over 128 µg/mL, the MIC90 [2] was over 128 µg/mL and the MIC50 [3] was 4 µg/mL (≈ 13.1 µM). It also gave an MIC90 [3] of 16 µg/mL (≈ 52.2 µM), an MIC50 [4] of 2 µg/mL (≈ 6.53 µM) and an MIC90 [4] of 8 µg/mL (≈ 26.1 µM). It also gave an MIC50 [5] of 4 µg/mL (≈ 13.1 µM), an MIC90 [5] of 16 µg/mL (≈ 52.2 µM) and an MIC50 [6] of 2 µg/mL (≈ 6.53 µM). It also gave an MIC90 [6] of 8 µg/mL (≈ 26.1 µM), an MIC50 [7] of 4 µg/mL (≈ 13.1 µM) and an MIC90 [7] of 64 µg/mL (≈ 209 µM). For the same compound, the MIC50 [8] was 1 µg/mL (≈ 3.27 µM), the MIC90 [8] was 4 µg/mL (≈ 13.1 µM) and the MIC50 [9] was 1 µg/mL (≈ 3.27 µM). The MIC90 [9] was 4 µg/mL (≈ 13.1 µM), the MIC50 [10] was 1 µg/mL (≈ 3.27 µM) and the MIC90 [10] was 4 µg/mL (≈ 13.1 µM). It also gave an MIC50 [11] of 2 µg/mL (≈ 6.53 µM), an MIC90 [11] of 8 µg/mL (≈ 26.1 µM) and an MIC [12] of over 128 µg/mL. For the same compound, the MIC50 [12] was over 128 µg/mL, the MIC90 [12] was over 128 µg/mL and the MIC [13] was over 128 µg/mL. For the same compound, the MIC50 [13] was over 128 µg/mL, the MIC90 [13] was over 128 µg/mL and the MIC50 [14] was 2 µg/mL (≈ 6.53 µM). It also gave an MIC90 [14] of 8 µg/mL (≈ 26.1 µM), an MIC50 [15] of 2 µg/mL (≈ 6.53 µM) and an MIC90 [15] of 8 µg/mL (≈ 26.1 µM). It also gave an MIC50 [16] of 4 µg/mL (≈ 13.1 µM), an MIC90 [16] of 16 µg/mL (≈ 52.2 µM) and an MIC50 [17] of 1 µg/mL (≈ 3.27 µM). For the same compound, the MIC90 [17] was 4 µg/mL (≈ 13.1 µM), the MIC50 [18] was 2 µg/mL (≈ 6.53 µM) and the MIC90 [18] was 8 µg/mL (≈ 26.1 µM). For the same compound, the MIC50 [19] was 1 µg/mL (≈ 3.27 µM), the MIC90 [19] was 4 µg/mL (≈ 13.1 µM) and the MIC50 [20] was 1 µg/mL (≈ 3.27 µM). It also gave an MIC90 [20] of 4 µg/mL (≈ 13.1 µM), an MIC50 [21] of 2 µg/mL (≈ 6.53 µM) and an MIC90 [21] of 8 µg/mL (≈ 26.1 µM). It also gave an MIC50 [22] of 1 µg/mL (≈ 3.27 µM), an MIC90 [22] of 4 µg/mL (≈ 13.1 µM) and an MIC50 [23] of 4 µg/mL (≈ 13.1 µM). The MIC90 [23] was 16 µg/mL (≈ 52.2 µM), the MIC50 [24] was 2 µg/mL (≈ 6.53 µM) and the MIC90 [24] was 8 µg/mL (≈ 26.1 µM). It also gave an MIC [25] of over 128 µg/mL, an MIC50 [25] of over 128 µg/mL and an MIC90 [25] of over 128 µg/mL.
In the case of `C[C@@H](c1nc(-c2ccc(C#N)cc2)cs1)[C@](O)(Cn1cncn1)c1cc(F)ccc1F` [ISAVUCONAZOLE], the MIC50 [1] is reported as 0.06 µg/mL (≈ 0.137 µM), the MIC90 [1] is reported as 0.125 µg/mL (≈ 0.286 µM) and the MIC50 [2] is reported as 1 µg/mL (≈ 2.29 µM). The MIC90 [2] was 4 µg/mL (≈ 9.14 µM), the MIC50 [3] was 0.06 µg/mL (≈ 0.137 µM) and the MIC90 [3] was 0.5 µg/mL (≈ 1.14 µM). It also gave an MIC50 [4] of 0.06 µg/mL (≈ 0.137 µM), an MIC90 [4] of 0.5 µg/mL (≈ 1.14 µM) and an MIC50 [5] of 0.06 µg/mL (≈ 0.137 µM). For the same compound, the MIC90 [5] was 0.5 µg/mL (≈ 1.14 µM), the MIC50 [6] was 0.06 µg/mL (≈ 0.137 µM) and the MIC90 [6] was 0.5 µg/mL (≈ 1.14 µM). For the same compound, the MIC50 [7] was 0.125 µg/mL (≈ 0.286 µM), the MIC90 [7] was 0.5 µg/mL (≈ 1.14 µM) and the MIC50 [8] was 0.06 µg/mL (≈ 0.137 µM). The MIC90 [8] was 0.125 µg/mL (≈ 0.286 µM), the MIC50 [9] was 0.06 µg/mL (≈ 0.137 µM) and the MIC90 [9] was 0.125 µg/mL (≈ 0.286 µM). It also gave an MIC50 [10] of 0.125 µg/mL (≈ 0.286 µM), an MIC90 [10] of 1 µg/mL (≈ 2.29 µM) and an MIC50 [11] of 0.06 µg/mL (≈ 0.137 µM). It also gave an MIC90 [11] of 0.5 µg/mL (≈ 1.14 µM), an MIC50 [12] of 0.5 µg/mL (≈ 1.14 µM) and an MIC90 [12] of 2 µg/mL (≈ 4.57 µM). It also gave an MIC50 [13] of 0.5 µg/mL (≈ 1.14 µM), an MIC90 [13] of 2 µg/mL (≈ 4.57 µM) and an MIC50 [14] of 0.06 µg/mL (≈ 0.137 µM). The MIC90 [14] was 0.5 µg/mL (≈ 1.14 µM), the MIC50 [15] was 0.06 µg/mL (≈ 0.137 µM) and the MIC90 [15] was 0.5 µg/mL (≈ 1.14 µM). For the same compound, the MIC50 [16] was 0.03 µg/mL (≈ 0.0686 µM), the MIC90 [16] was 0.5 µg/mL (≈ 1.14 µM) and the MIC50 [17] was 0.06 µg/mL (≈ 0.137 µM). For the same compound, the MIC90 [17] was 0.125 µg/mL (≈ 0.286 µM), the MIC50 [18] was 0.06 µg/mL (≈ 0.137 µM) and the MIC90 [18] was 0.5 µg/mL (≈ 1.14 µM). It also gave an MIC50 [19] of 0.125 µg/mL (≈ 0.286 µM), an MIC90 [19] of 1 µg/mL (≈ 2.29 µM) and an MIC50 [20] of 0.06 µg/mL (≈ 0.137 µM). For the same compound, the MIC90 [20] was 0.125 µg/mL (≈ 0.286 µM), the MIC50 [21] was 0.06 µg/mL (≈ 0.137 µM) and the MIC90 [21] was 0.5 µg/mL (≈ 1.14 µM). The MIC50 [22] was 0.06 µg/mL (≈ 0.137 µM), the MIC90 [22] was 0.125 µg/mL (≈ 0.286 µM) and the MIC50 [23] was 0.03 µg/mL (≈ 0.0686 µM). It also gave an MIC90 [23] of 0.5 µg/mL (≈ 1.14 µM), an MIC50 [24] of 0.06 µg/mL (≈ 0.137 µM) and an MIC90 [24] of 0.5 µg/mL (≈ 1.14 µM). It also gave an MIC50 [25] of 1 µg/mL (≈ 2.29 µM) and an MIC90 [25] of 4 µg/mL (≈ 9.14 µM).
